KDM4C inh – inhibitors of human demethylase GASC-1 KDM4C. Q9H3R0. GST-KDM4C 2-372, H3K9me3 peptide, LANCE TR-FRET. inhibition, % at 12.5 µM. actives 0.15% (n = 96,000). AID 720574;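 active = mean replicate inhibition above about 25%, with at least 55% of replicates also reaching it, limit read from the data, passing the limit was not always enough; inconclusive = only one of those two conditions met; inactive = neither condition met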
Target sequence (Q9H3R0 2-372 limits assumed): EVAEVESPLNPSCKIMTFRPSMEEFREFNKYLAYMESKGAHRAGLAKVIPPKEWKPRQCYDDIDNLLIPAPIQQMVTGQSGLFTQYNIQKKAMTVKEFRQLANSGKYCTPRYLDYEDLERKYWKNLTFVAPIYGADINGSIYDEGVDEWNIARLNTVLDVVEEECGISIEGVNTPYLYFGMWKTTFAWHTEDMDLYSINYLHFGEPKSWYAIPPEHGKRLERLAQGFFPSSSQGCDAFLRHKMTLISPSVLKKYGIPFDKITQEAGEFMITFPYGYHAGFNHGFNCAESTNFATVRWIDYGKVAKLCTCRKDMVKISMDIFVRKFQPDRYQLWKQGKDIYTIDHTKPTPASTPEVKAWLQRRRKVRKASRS
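System – N-terminal GST-fused human GASC-1 (KDM4C) fragment, residues 2-372 · Input – enzyme final amount 10 nM · Technique – LANCE TR-FRET, Eu antibody, ULight-streptavidin, EDTA, ex 340 nm, em 618/671 nm · Medium – HEPES buffer, pH 7.5, plus ascorbate · Incubation – enzyme reaction 30 min, then detection 60 min, both room temperature · Reagent – H3K9me3 peptide with Fe(II)/2OG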
T cruzi growth-1 – T. cruzi proliferation inhibition. T. cruzi beta-gal in NIH3T3, GalScreen luminescence, 90 h. inhibition, % at 8.34 µM. actives 5.9% (n = 77,000);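 active = mean inhibition above about 93%, with at least 55% of replicates each passing it, limit read from the data, passing the limit was not always enough; inconclusive = only one of those two conditions holds; inactive = neither condition holds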
IDH1 mut inh – IDH1 R132H (human) inhibition; O75874; actives 0.18% (n = 70,000); IDH1 R132H reductase, diaphorase/resazurin fluorescence, 60 min; inhibition, % at 10 µM; in the data active = inhibition above about 34%; inconclusive = no clear call, values can overlap the other calls; inactive = below about 11%;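 note: 0% = DMSO and 100% = no enzyme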
Pf Dd2 inh – blocks growth of Plasmodium falciparum Dd2 parasites; P. falciparum Dd2 growth, SYBR Green, 72 h; hits give low values; activity change, % at 10 µM; actives 2.3% (n = 94,000); AID 1159554; in the data active = activity change below about -80%; inconclusive = no clear call, values can overlap the other calls
T cruzi growth-2 – blocks T. cruzi growth in NIH3T3 host cells; actives 72% (n = 5,600); inhibition, % at 8.35 µM; shares compounds with T cruzi growth-1; T. cruzi beta-gal in NIH3T3, GalScreen luminescence, 90 h;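 active = mean replicate inhibition above about 95% and at least 55% of replicates individually reaching it, limit read from the data; inconclusive = only one of the two criteria is met; inactive = neither criterion is met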
T cruzi growth-3 – inhibitors of T. cruzi proliferation; shares compounds with T cruzi growth-1; T. cruzi beta-gal in NIH3T3, GalScreen luminescence, 90 h; inhibition, % at 2.09 µM; actives 21% (n = 5,600); AID 651740;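 active = mean inhibition above about 95%, with at least 55% of replicates also reaching it, limit read from the data; inconclusive = meets just one of the two conditions; inactive = meets neither condition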;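 note: plate controls were neutral control median for no effect and positive control median for full effect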
3T3 cytotox – kills mouse NIH/3T3 fibroblasts. cytotoxicity (signal decrease), % at 8.35 µM. shares compounds with T cruzi growth-1. AID 651742. NIH/3T3 viability, CellTiter-Glo ATP luminescence, 90 h. actives 14% (n = 5,600);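 active = mean signal decrease across replicates above about 35% based on untreated-well scatter, with enough replicates individually passing, limit read from the data; inconclusive = no rule stated though some were filed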;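 note: 0% = median of neutral control wells and 100% = median of positive control wells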
NIH3T3 tox 2 – NIH/3T3 (mouse) viability loss; actives 56% (n = 5,600); inhibition, % at 24.9 µM; NIH/3T3 viability, CellTiter-Glo ATP luminescence, 90 h; shares compounds with T cruzi growth-1;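 active = mean loss of cell viability signal at or above a set limit, and enough replicates individually reaching it; inconclusive = meets only the mean limit or only the replicate share; inactive = meets neither condition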;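 note: 0% = median of neutral control wells and 100% = median of positive control wells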
An asterisk follows results filed as active; ? = inconclusive; nt = no result shown. A selection: hits, their analogues and other compounds. The true share with any hit is near 5.9%.

SMILES	KDM4C inh	T cruzi growth-1	IDH1 mut inh	Pf Dd2 inh	T cruzi growth-2	T cruzi growth-3	3T3 cytotox	NIH3T3 tox 2
CCCN1CCc2cc(O)cc3c2[C@H]1Cc1ccc(O)c(O)c1-3	nt	nt	44.4*	nt	nt	nt	nt	nt
CO[C@@H]1[C@H](O)[C@@H](O[C@@H]2C[C@H]3CC[C@@H]4C(CC[C@]5(C)[C@@H](C6=CC(=O)OC6)CC[C@]45O)[C@@]3(C)[C@H](O)C2)O[C@H](C)[C@@H]1O[C@@H]1O[C@H](CO)[C@@H](O)[C@H](O)[C@H]1O (some centres undefined)	nt	nt	1.3	nt	nt	nt	nt	nt
COc1ccc(C#Cc2ccc([C@@H]3[C@H](CO)N4CCCCN(C(=O)Cc5ccccc5)C[C@@H]34)cc2)cc1	-1.3	112.1*	nt	-77.3	100.8*	105.3*	22.4	106.4*
N#Cc1cccc(-c2ccc([C@H]3[C@H](CO)N4CCCCN(C(=O)Cc5ccncc5)C[C@@H]34)cc2)c1	2.1	118.4*	nt	-70.3	99.9*	82.1	15.1	51.9*
O=C(Cc1ccncc1)N1CCCCN2[C@@H](CO)[C@H](c3ccc(C#Cc4ccccc4F)cc3)[C@@H]2C1	-0.3	112.5*	nt	-42.1	112.0*	79.1	49.8*	103.8*
COc1ccc(C#Cc2ccc([C@@H]3[C@H]4CN(C(=O)Cc5ccccc5)CCCCN4[C@H]3CO)cc2)cc1	-0.9	98.7*	nt	-46.3	93.4	103.3*	2.6	105.4*
COc1ccc(C#Cc2ccc([C@@H]3[C@@H](CO)N4CCCCN(C(=O)Cc5ccccc5)C[C@H]34)cc2)cc1	-3.3	76.1	nt	-32.5	nt	nt	nt	nt
CC=Cc1ccc2n(c1=O)C[C@H]1[C@H](CO)[C@@H](C(=O)OC)[C@@H]2N1S(=O)(=O)c1cccc(C)c1 (mixture of isomers)	-2.7	106.9*	nt	nt	102.1*	2.7	-0.4	3.0
COC1(CS(=O)c2ccccc2)CCN(CCc2c[nH]c3ccc(F)cc23)CC1 (centres undefined)	nt	nt	-0.2	nt	nt	nt	nt	nt
N#Cc1cccc(-c2ccc([C@H]3[C@@H](CO)N4CCCCN(C(=O)Cc5ccncc5)C[C@@H]34)cc2)c1	-2.2	101.6*	nt	9.7	77.6	-14.8	-17.4	4.0
O=C(Cc1ccccc1)N1CCCCN2[C@@H](CO)[C@@H](c3ccc(C#Cc4ccccc4)cc3)[C@@H]2C1	-1.8	106.2*	nt	-55.5	99.9*	102.0*	120.5*	104.8*
O=C(Cc1ccccc1)N1CCCCN2[C@H](CO)[C@H](c3ccc(C#CC4(O)CCCC4)cc3)[C@H]2C1	-1.2	99.9*	nt	-10.5	61.9	53.2	-7.8	30.4*
CC1(C)C2CC(=O)[C@]3(C)C(CC[C@@]4(C)[C@H](c5ccoc5)OC(=O)C5OC543)[C@@]2(C)[C@@H](O)C[C@H]1O (some centres undefined)	nt	nt	0.0	nt	nt	nt	nt	nt
COc1ccc(C#Cc2ccc([C@@H]3[C@@H](CO)N4CCCCN(C(=O)Cc5ccncc5)C[C@H]34)cc2)cc1	0.3	110.6*	nt	-50.9	106.7*	80.7	31.3	105.8*
Nc1ncnc2nc(SCc3nc4ccc(I)cc4c(=O)n3-c3ccccc3)[nH]c12	nt	nt	0.4	nt	nt	nt	nt	nt
N#Cc1cccc(-c2ccc([C@@H]3[C@H]4CN(C(=O)Cc5ccncc5)CCCCN4[C@H]3CO)cc2)c1	-1.2	108.1*	nt	4.6	73.8	3.2	6.6	12.7
N#Cc1cccc(-c2ccc([C@@H]3[C@H]4CN(C(=O)Cc5cccnc5)CCCCN4[C@H]3CO)cc2)c1	0.1	36.5	nt	2.3	nt	nt	nt	nt
CN1[C@@H]2CNc3ccccc3[C@@H]2[C@@H]1CO	0.5	-23.0	nt	-68.0	nt	nt	nt	nt
O=C(Cc1ccccc1)N1C[C@@H]2[C@H](c3ccccc31)[C@H](CO)N2Cc1ccccc1	0.3	96.5*	nt	-15.8	101.0*	99.9*	-13.2	26.2
COc1ccc(C#Cc2ccc([C@H]3[C@@H](CO)N4CCCCN(C(=O)Cc5ccccc5)C[C@@H]34)cc2)cc1	-2.2	87.3	nt	-34.1	nt	nt	nt	nt

High-throughput results from PubChem.
